Data reported in ChEMBL document CHEMBL1649112, “Effects of exposure of Clostridium difficile PCR ribotypes 027 and 001 to fluoroquinolones in a human gut model” (Antimicrob Agents Chemother, 2009).
The source made the active and inactive calls. The calls are words filed in the database; no cut-off is given here.

What was measured:
Bacteroides sp. = assay: Antimicrobial activity against Bacteroides sp. in three-stage chemostat gut model assessed as log reduction in bacterial count at 63 mg/liter administered daily for 7 days; assay type: functional
Summary of the method: (§1)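 Three-stage anaerobic chemostat (37°C, N2-sparged; vessels at pH 5.5, 6.2 and 6.8; 66.7 h total retention) primed with 10% (wt/vol) pooled C. difficile-negative feces from healthy elderly donors. Instillation began on day 21. Vessel 2 and 3 samples were diluted 10-fold serially to 10–7 in prereduced peptone water and plated on selective agars in triplicate; counts are log10 CFU/ml.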

Lactobacillus [1] = assay: Antimicrobial activity against Lactobacillus in three-stage chemostat gut model assessed as log reduction in bacterial count at 63 mg/liter administered daily for 7 days; assay type: functional; summary of the method: as §1
Enterococcus = assay: Antimicrobial activity against Enterococcus in three-stage chemostat gut model assessed as log reduction in bacterial count at 63 mg/liter administered daily for 7 days; assay type: functional, organism-based; summary of the method: as §1
[2] = Drug level in human feces; assay type: ADME, tissue-based
Clostridioides difficile [3] = assay: Antimicrobial activity against Clostridium difficile PCR ribotype 027 expressing gyrB Glu466Lys mutant grown on fluoroquinolone-containing medium after 48 hrs; assay type: functional; details: PCR ribotype 027, 48 h
Clostridioides difficile [4] = assay: Induction of cytotoxin production in Clostridium difficile PCR ribotype 001 in three-stage chemostat gut model at 63 mg/liter administered daily for 7 days measured after 3 days; assay type: functional, organism-based
Summary of the method: (§2)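 Gut model as above; on day 21 drug instillation began and a second C. difficile spore inoculum was added to vessel 1. Sample supernatants (16,000 x g) were diluted serially to 10–7 in PBS pH 7.4 and applied to Vero monolayers at 37°C in 5% CO2. Cell rounding was read at 24 and 48 h, and titers are given in relative units.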

Clostridioides difficile [5] = assay: Induction of cytotoxin production in Clostridium difficile PCR ribotype 027 in three-stage chemostat gut model at 63 mg/liter administered daily for 7 days measured after 2 days; assay type: functional, organism-based; summary of the method: as §2
Clostridioides difficile [6] = assay: Antimicrobial activity against Clostridium difficile PCR ribotype 001 expressing gyrB Glu466Lys mutant grown on fluoroquinolone-containing medium after 48 hrs; assay type: functional; details: PCR ribotype 001, 48 h
Clostridium = assay: Antimicrobial activity against Clostridium in three-stage chemostat gut model assessed as log reduction in bacterial count at 63 mg/liter administered daily for 7 days; assay type: functional; summary of the method: as §1
Bifidobacterium [7] = assay: Antimicrobial activity against Bifidobacterium in three-stage chemostat gut model assessed as log reduction in bacterial count at 139 mg/liter administered every 12 hrs for 7 days; assay type: functional; summary of the method: as §1
Lactobacillus [8] = assay: Antimicrobial activity against Lactobacillus in three-stage chemostat gut model assessed as log reduction in bacterial count at 43 mg/liter administered daily for 7 days; assay type: functional; summary of the method: as §1
Bifidobacterium [9] = assay: Antimicrobial activity against Bifidobacterium in three-stage chemostat gut model assessed as log reduction in bacterial count at 43 mg/liter administered daily for 7 days; assay type: functional; summary of the method: as §1

Compound | FC (Bacteroides sp.) | Activity (Lactobacillus [1]) | Activity (Enterococcus) | Drug uptake [2] | MIC (Clostridioides difficile [3]) | Activity (Clostridioides difficile [4]) | Activity (Clostridioides difficile [5]) | MIC (Clostridioides difficile [6]) | Activity (Clostridium) | Activity (Bifidobacterium [7]) | Activity (Lactobacillus [8]) | Activity (Bifidobacterium [9])
C[C@H]1COc2c(N3CCN(C)CC3)c(F)cc3c(=O)c(C(=O)O)cn1c23.C[C@H]1COc2c(N3CCN(C)CC3)c(F)cc3c(=O)c(C(=O)O)cn1c23.O [LEVOFLOXACIN] | 1 | inactive | inactive | 94 mg/kg | 256 µg/mL | Active | Active | 256 µg/mL | inactive | – | – | –
O=C(O)c1cn(C2CC2)c2cc(N3CCNCC3)c(F)cc2c1=O [CIPROFLOXACIN] | – | – | – | 139 mg/kg | – | – | – | – | – | Active | – | –
COc1c(N2C[C@@H]3CCCN[C@@H]3C2)c(F)cc2c(=O)c(C(=O)O)cn(C3CC3)c12 [MOXIFLOXACIN] | – | – | – | 66 mg/kg | – | – | – | – | – | – | inactive | inactive
